Reference: ChEMBL document CHEMBL4196006, “Aryl thiosemicarbazones for the treatment of trypanosomatidic infections” (Eur J Med Chem, 2018)
Values belong to the compound of their own block, whether it stands above or below them. Calls of active or inactive are those of the source. The calls are words filed in the database; no cut-off is given here.

How the values were obtained:
[1] = molecular target: Cytochrome P450 2C9 (Homo sapiens, UniProt P11712); assay: Inhibition of human microsomal CYP2C9 expressed in baculovirus infected BTI-TN-5B1-4 cells incubated for 30 mins by luciferase assay
[2] = test system: Leishmania infantum; assay: Antileishmanial activity against Leishmania infantum amastigote form after 72 hrs by steady-Glo reagent based assay; assay type: functional, organism-based
Summary of the method: (§1)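 Intramacrophage L. infantum amastigotes in THP-1-derived macrophages, tested at 50 μM or in dose-response. Plates held 72 h at 37 °C, 5% CO2. Medium was replaced by PBS, macrophages lysed, and parasites read by Steady-Glo luminescence. High-content imaging gave host cell number, infection ratio (infected/total cells) and parasites per infected cell. Values are means of at least two independent experiments.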

[3] = (§2) Cytotoxicity against human THP1 cells assessed as decrease in viable cells after 72 hrs by MTT assay; assay type: cell-based, THP-1; settings: THP1 cells
Summary of the method: (§3)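 THP-1-derived macrophages exposed to compounds for 72 h, tested at 100 μM or in dose-response; viability read by MTT colorimetric assay.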

[4] = Cytotoxicity against human U2OS cells assessed as decrease in viable cells after 72 hrs by cell number count in anti-T. cruzi high content imaging assay; settings: U2OS cells
[5] = test system: Leishmania infantum; assay: Antileishmanial activity against Leishmania infantum amastigote form; assay type: functional, organism-based; summary of the method: as §1
[6] = test system: THP-1; assay: as §2; assay type: cell-based; settings: thp-1, 72 h; summary of the method: as §3
[7] = test system: U2OS; assay: Cytotoxicity against human U2OS cells assessed as decrease in viable cells after 72 hrs by cell number count in anti-T. cruzi high content imaging assay; settings: u2os, 72 h
[8] = molecular target: Cytochrome P450 3A4 (Homo sapiens, UniProt P08684); assay: Inhibition of human microsomal CYP3A4 expressed in baculovirus infected BTI-TN-5B1-4 cells incubated for 30 mins by luciferase assay; assay type: ADME
[9] = test system: Trypanosoma brucei; assay: Potentiation of methotrexate-induced antitrypanosomal activity against Trypanosoma brucei Lister 427 bloodstream form at 10 uM after 72 hrs by resazurin dye-based assay relative to control; assay type: functional
[10] = Cytotoxicity against human U2OS cells assessed as viable cells at 50 uM after 72 hrs by MTT assay relative to control; assay type: cell-based; settings: read-out: Activity
[11] = molecular target: T1, CYP1A2 (Homo sapiens, UniProt P05177); assay: Inhibition of human microsomal CYP1A2 expressed in baculovirus infected BTI-TN-5B1-4 cells at 10 uM incubated for 30 mins by luciferase assay relative to control; assay type: ADME
T1 sequence (P05177 whole entry): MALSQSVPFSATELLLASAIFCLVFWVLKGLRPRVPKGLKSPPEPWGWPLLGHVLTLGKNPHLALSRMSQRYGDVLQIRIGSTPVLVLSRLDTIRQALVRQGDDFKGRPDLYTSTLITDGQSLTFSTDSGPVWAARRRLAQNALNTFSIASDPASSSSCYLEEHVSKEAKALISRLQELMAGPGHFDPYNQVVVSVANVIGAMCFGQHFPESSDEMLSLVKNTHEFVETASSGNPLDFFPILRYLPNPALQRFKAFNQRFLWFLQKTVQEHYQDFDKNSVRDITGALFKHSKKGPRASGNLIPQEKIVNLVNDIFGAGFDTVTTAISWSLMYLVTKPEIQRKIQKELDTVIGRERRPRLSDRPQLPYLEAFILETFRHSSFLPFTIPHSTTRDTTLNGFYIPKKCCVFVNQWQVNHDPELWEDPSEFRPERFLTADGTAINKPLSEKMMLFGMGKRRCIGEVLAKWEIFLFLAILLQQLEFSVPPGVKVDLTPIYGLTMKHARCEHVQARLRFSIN
Summary of the method: (§4)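 CYP1A2, 2C9, 2C19, 2D6 and 3A4 in microsomes from baculovirus-infected insect cells, each with a P450-Glo luminogenic substrate. Inhibition read as loss of light; single-point at 10 μM, triplicate.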

[12] = molecular target: CYP2C9 (Homo sapiens, UniProt P11712); assay: Inhibition of human microsomal CYP2C9 expressed in baculovirus infected BTI-TN-5B1-4 cells at 10 uM incubated for 30 mins by luciferase assay relative to control; assay type: ADME; summary of the method: as §4
[13] = molecular target: CYP2C19 (Homo sapiens, UniProt P33261); assay: Inhibition of human microsomal CYP2C19 expressed in baculovirus infected BTI-TN-5B1-4 cells at 10 uM incubated for 30 mins by luciferase assay relative to control; assay type: ADME; summary of the method: as §4
[14] = test system: Trypanosoma brucei; assay: Potentiation of methotrexate-induced antitrypanosomal activity against Trypanosoma brucei Lister 427 bloodstream form at 10 uM after 72 hrs by resazurin dye-based assay; assay type: functional
[15] = test system: A549; assay: Cytotoxicity against human A549 cells assessed as growth inhibition at 10 uM after 48 hrs by CellTiter-Glo assay relative to control; values are per cent of control; settings: a549, 48 h, 10 µM
[16] = molecular target: CYP2D6 (Homo sapiens, UniProt P10635); assay: Inhibition of human microsomal CYP2D6 expressed in baculovirus infected BTI-TN-5B1-4 cells at 10 uM incubated for 30 mins by luciferase assay relative to control; assay type: ADME; summary of the method: as §4
[17] = molecular target: CYP3A4 (Homo sapiens, UniProt P08684); assay: Inhibition of human microsomal CYP3A4 expressed in baculovirus infected BTI-TN-5B1-4 cells at 10 uM incubated for 30 mins by luciferase assay relative to control; assay type: ADME; summary of the method: as §4
[18] = test system: Trypanosoma cruzi; assay: Antitrypanosomal activity against Trypanosoma cruzi amastigote form infected in human U2OS cells assessed as parasite growth inhibition at 50 uM after 72 hrs relative to control; assay type: functional; settings: read-out: GI
Summary of the method: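 U2OS monolayers grown for 24 h, then infected with tissue-derived trypomastigotes of T. cruzi Y strain. Compounds were added 24 h after infection at 50 μM (single-point) or in dose-response, with 72 h exposure. Plates were fixed, stained and analysed by high-content imaging; activity was normalized to infected and non-infected controls. Means of at least two experiments; benznidazole as reference.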

[19] = Cytotoxicity against human 786-O cells assessed as inhibition of mitochondrial viability at 10 uM after 6 hrs by CMXRos staining based assay relative to control; assay type: cell-based, 786-0; settings: read-out: INH
Summary of the method: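 Mitochondrial toxicity monitored by MitoTracker Red CMXRos uptake and high-content imaging; compound at 10 μM, triplicate.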

[20] = test system: Trypanosoma brucei; assay: Antitrypanosomal activity against Trypanosoma brucei Lister 427 bloodstream form assessed as parasite growth inhibition at 50 uM after 72 hrs by SYBR Green assay relative to control; assay type: functional
[21] = test system: Leishmania infantum; assay: Antileishmanial activity against Leishmania infantum amastigote form assessed as parasite growth inhibition at 50 uM after 72 hrs by steady-Glo reagent based assay relative to control; assay type: functional; settings: read-out: GI; summary of the method: as §1
[22] = Cytotoxicity against human WI38 cells assessed as growth inhibition at 10 uM after 48 hrs by CellTiter-Glo assay relative to control; values are per cent of control; settings: WI38 cells
[23] = Cytotoxicity against human THP1 cells assessed as viable cells at 100 uM after 72 hrs by MTT assay relative to control; assay type: cell-based, THP-1; settings: read-out: Activity; summary of the method: as §3
[24] = molecular target: hERG (KCNH2) (Homo sapiens, UniProt Q12809); assay: Inhibition of human ERG at 10 uM incubated for 2 hrs by fluorescence polarisation assay relative to control
[25] = molecular target: T2, Pteridine reductase 1 (Leishmania major) (UniProt Q01782); assay: Inhibition of Leishmania major PTR1 at 50 uM using H2B as substrate in presence of NADPH by photometric analysis relative to control
T2 sequence (whole entry): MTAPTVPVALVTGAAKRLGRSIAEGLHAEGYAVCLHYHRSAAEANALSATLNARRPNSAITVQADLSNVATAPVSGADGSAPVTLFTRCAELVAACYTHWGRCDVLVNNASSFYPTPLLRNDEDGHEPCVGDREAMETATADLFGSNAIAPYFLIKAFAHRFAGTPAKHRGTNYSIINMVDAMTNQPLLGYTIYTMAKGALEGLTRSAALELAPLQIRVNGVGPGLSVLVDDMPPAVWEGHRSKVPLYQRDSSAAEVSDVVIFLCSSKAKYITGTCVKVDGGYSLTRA

[26] = test system: Trypanosoma brucei; assay: Antitrypanosomal activity against Trypanosoma brucei Lister 427 bloodstream form at 10 uM after 72 hrs by resazurin dye-based assay relative to control; assay type: functional
[27] = molecular target: T3, Pteridine reductase, putative (Trypanosoma brucei) (UniProt Q581W1); assay: Inhibition of Trypanosoma brucei PTR1 at 50 uM using H2B as substrate in presence of NADPH by photometric analysis relative to control
T3 sequence (whole entry): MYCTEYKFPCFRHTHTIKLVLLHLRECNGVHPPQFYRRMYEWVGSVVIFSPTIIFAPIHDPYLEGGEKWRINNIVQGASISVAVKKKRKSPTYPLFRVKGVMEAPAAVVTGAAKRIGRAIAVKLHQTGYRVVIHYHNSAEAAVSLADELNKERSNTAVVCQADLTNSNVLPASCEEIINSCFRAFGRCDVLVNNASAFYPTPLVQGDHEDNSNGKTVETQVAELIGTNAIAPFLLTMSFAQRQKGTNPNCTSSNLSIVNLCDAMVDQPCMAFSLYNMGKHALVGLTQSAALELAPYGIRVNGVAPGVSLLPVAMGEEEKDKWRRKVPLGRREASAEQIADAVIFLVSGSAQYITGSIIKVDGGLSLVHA

[28] = molecular target: Aurora kinase B (Homo sapiens, UniProt Q96GD4); assay: Inhibition of recombinant full-length human aurora B kinase expressed in baculovirus system at 10 uM using MBP as substrate incubated for 45 mins by ADP-glo kinase assay; settings: probe MBP
Summary of the method: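 Aurora B activity measured as ADP formation via coupled luciferase ADP-Glo luminescence; single-point at 10 μM, triplicate.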

Sequence of Cytochrome P450 2C9 (P11712 whole entry): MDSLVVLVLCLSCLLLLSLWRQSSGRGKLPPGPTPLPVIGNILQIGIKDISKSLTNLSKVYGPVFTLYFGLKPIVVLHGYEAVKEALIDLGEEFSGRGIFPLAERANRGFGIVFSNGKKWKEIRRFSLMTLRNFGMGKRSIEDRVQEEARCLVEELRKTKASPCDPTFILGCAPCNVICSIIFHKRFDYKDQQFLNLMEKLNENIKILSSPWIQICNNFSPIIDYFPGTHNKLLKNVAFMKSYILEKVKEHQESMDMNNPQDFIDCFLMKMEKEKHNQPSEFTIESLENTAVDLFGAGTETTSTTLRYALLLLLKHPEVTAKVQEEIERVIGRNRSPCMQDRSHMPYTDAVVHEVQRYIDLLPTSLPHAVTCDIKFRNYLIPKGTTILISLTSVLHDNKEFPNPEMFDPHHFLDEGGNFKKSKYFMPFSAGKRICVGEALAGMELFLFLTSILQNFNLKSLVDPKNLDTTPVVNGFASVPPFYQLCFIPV
Sequence of CYP2D6 (P10635 whole entry): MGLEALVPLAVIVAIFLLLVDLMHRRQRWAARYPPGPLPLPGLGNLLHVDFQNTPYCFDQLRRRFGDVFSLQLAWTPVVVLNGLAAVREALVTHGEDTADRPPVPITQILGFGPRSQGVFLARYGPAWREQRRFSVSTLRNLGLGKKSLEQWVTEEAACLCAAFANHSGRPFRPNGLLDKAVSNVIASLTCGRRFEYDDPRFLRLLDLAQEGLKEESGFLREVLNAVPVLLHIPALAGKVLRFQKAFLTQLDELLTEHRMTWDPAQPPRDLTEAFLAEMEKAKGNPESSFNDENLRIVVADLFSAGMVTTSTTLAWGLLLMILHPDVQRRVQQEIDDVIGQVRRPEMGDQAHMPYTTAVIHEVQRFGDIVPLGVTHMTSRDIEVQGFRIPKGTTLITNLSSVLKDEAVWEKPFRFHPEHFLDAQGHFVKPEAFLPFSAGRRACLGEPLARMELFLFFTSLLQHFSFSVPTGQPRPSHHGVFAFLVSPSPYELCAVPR
Sequence of hERG (KCNH2) (Q12809 whole entry): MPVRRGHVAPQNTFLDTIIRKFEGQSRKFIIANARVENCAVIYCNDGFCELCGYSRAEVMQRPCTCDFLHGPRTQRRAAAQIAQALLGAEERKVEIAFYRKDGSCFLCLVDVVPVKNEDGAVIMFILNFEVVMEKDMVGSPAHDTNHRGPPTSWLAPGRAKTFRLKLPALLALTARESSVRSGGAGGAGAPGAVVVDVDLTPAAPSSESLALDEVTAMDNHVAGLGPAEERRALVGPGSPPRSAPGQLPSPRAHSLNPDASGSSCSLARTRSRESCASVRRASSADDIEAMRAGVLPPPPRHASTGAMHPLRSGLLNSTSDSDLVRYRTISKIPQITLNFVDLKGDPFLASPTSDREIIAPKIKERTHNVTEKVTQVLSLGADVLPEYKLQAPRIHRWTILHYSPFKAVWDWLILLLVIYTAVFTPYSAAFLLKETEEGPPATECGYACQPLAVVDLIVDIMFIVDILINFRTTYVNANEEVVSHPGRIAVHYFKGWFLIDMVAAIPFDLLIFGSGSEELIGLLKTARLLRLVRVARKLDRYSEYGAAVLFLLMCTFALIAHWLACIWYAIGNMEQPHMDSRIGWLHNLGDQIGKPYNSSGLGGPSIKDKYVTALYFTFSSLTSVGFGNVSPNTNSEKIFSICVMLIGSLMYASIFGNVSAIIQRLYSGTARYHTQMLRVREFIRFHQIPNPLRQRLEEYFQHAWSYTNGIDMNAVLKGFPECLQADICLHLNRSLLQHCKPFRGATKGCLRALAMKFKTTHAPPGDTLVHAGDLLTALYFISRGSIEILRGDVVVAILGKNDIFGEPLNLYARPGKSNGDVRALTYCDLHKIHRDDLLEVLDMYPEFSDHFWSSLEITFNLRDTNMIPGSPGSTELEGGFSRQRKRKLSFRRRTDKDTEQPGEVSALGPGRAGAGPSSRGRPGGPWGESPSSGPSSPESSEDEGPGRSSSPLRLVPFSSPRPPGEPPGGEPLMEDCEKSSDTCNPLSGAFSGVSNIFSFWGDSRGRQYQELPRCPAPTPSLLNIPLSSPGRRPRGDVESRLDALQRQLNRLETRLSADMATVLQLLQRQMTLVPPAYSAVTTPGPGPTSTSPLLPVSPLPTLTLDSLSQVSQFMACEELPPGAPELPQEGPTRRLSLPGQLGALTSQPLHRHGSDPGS
Sequence of CYP2C19 (P33261 whole entry): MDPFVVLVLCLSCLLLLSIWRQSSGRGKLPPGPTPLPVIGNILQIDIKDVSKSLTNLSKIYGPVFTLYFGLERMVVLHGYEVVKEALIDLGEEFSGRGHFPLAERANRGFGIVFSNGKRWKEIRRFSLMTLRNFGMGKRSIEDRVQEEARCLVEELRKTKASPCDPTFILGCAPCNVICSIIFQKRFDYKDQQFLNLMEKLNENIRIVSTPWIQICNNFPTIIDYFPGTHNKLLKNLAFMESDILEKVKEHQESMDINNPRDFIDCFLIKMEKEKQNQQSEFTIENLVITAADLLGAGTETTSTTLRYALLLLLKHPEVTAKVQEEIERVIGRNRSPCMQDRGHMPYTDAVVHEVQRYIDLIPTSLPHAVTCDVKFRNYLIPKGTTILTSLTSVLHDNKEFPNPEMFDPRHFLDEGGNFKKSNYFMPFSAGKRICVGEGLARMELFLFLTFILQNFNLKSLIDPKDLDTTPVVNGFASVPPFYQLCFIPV
Sequence of Aurora kinase B (Q96GD4 whole entry): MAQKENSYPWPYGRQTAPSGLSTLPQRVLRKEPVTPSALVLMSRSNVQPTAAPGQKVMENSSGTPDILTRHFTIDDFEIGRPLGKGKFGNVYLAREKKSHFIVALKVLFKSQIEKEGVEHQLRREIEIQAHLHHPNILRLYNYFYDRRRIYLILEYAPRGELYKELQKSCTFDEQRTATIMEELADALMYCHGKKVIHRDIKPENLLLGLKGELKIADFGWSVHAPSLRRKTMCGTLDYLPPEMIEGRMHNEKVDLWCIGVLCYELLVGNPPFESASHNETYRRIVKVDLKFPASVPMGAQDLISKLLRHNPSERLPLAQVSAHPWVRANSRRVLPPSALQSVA
Sequence of CYP2C9 (P11712 whole entry): as the sequence (P11712 whole entry) above
Sequence of CYP3A4 (P08684 whole entry): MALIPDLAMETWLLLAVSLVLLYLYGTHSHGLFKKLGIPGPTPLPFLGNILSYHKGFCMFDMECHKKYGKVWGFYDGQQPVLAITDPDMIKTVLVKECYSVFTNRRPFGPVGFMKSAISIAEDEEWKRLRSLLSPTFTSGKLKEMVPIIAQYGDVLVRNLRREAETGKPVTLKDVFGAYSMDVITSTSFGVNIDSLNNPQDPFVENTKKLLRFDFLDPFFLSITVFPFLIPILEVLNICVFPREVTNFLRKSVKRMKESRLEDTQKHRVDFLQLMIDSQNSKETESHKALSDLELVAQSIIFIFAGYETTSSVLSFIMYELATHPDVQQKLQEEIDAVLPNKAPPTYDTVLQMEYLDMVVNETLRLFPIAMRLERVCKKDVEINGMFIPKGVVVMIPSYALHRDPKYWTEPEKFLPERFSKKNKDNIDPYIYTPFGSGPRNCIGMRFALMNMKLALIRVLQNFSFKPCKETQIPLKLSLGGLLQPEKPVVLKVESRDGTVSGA
Sequence of Cytochrome P450 3A4 (P08684 whole entry): as above

- IC50 [1]: > 100 µM
- EC50 [2]: 2.51 to 2.8 µM
- EC50 [5]: 1.29 µM
SMILES: CCCCCCCCCCCCCCCCOP(=O)([O-])OCC[N+](C)(C)C [MILTEFOSINE]
- CC50 at 72 h [3]: 15 µM
- CC50 at 72 h [4]: 11.5 µM

- IC50 [1]: > 100 µM
- IC50 [8]: 98.2 µM
SMILES: O=C(Cn1ccnc1[N+](=O)[O-])NCc1ccccc1 [BENZNIDAZOLE]
- CC50 [6]: Non-Toxic
- CC50 [7]: Non-Toxic

- inhibition at 0.5 h, 10 µM [11]: 34.3%
- inhibition at 0.5 h, 10 µM [12]: -9.43%
- inhibition at 0.5 h, 10 µM [13]: -44.2%
- inhibition at 0.5 h, 10 µM [16]: 0.08%
- inhibition at 0.5 h, 10 µM [17]: -14.8%
- inhibition [25]: 4.04%
- inhibition [27]: 4.77%
- inhibition at 0.75 h, 10 µM [28]: -18.2%
SMILES: COc1cccc(OC)c1/C=N/NC(N)=S
- Activity [9]: 21.83%
- viability at 72 h, 50 µM [10]: 21.7%
- PF [14]: 0.66
- cell growth (% of control) [15]: 162.27%
- inhibition of growth at 50 µM [18]: 74.3%
- cytotoxicity at 6 h, 10 µM [19]: -12.3%
- growth inhibition (GI) [20]: inactive
- inhibition of growth at 50 µM [21]: 25.3%
- cell growth (% of control) at 48 h, 10 µM [22]: 114%
- viability at 72 h, 100 µM [23]: 76.8%
- inhibition at 2 h, 10 µM [24]: -1.27%
- Activity [26]: 8.83%

- IC50 [1]: > 100 µM
- EC50 [2]: 0.2 µM
- EC50 [5]: 1.14 µM
SMILES: C[C@@H]1[C@H](O)[C@@H](C)/C=C/C=C/C=C/C=C/C=C/C=C/C=C/[C@H](O[C@@H]2O[C@H](C)[C@@H](O)[C@H](N)[C@@H]2O)C[C@@H]2O[C@](O)(C[C@@H](O)C[C@@H](O)[C@H](O)CC[C@@H](O)C[C@@H](O)CC(=O)O[C@H]1C)C[C@H](O)[C@H]2C(=O)O [AMPHOTERICIN B]
- CC50 at 72 h [3]: 16.9 µM
